{"source": "ChEMBL document CHEMBL4190344", "about": "“Synthesis of substituted phenanthrene-9-benzimidazole conjugates: Cytotoxicity evaluation and apoptosis inducing studies” (Eur J Med Chem, 2017)", "key": {"BT-549": {"system": "BT-549", "experiment": "Cytotoxicity in human BT549 cells incubated for 48 hrs by MTT assay", "assay_type": "functional, cell-based", "details": "BT-549, 48 h", "outline": "(§1)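 Cells (1 × 10^4/well) were seeded in medium with 10% FBS and left 24 h at 37 °C. Compound diluted in medium was then added, alongside a vehicle control, for 48 h. MTT (5 mg/mL stock) was added for 4 h, formazan dissolved in DMSO and absorbance read at 570 nm. IC50 taken as the concentration giving 50% inhibition.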"}, "MDA-MB-453": {"system": "MDA-MB-453", "experiment": "Cytotoxicity in human MDA-MB-453 cells incubated for 48 hrs by MTT assay", "assay_type": "functional, cell-based", "details": "MDA-MB-453, 48 h", "outline": "as §1"}, "DU-145": {"system": "DU-145", "experiment": "Cytotoxicity in human DU145 cells incubated for 48 hrs by MTT assay", "assay_type": "functional, cell-based", "details": "DU-145, 48 h", "outline": "as §1"}, "PC-3 [1]": {"system": "PC-3", "experiment": "Cytotoxicity in human PC3 cells assessed as reduction in cell viability at 2.5 to 10 uM incubated for 48 hrs by phase contrast microscopy", "assay_type": "functional, cell-based", "outline": "(§2)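 PC-3 cells at 1 × 10^5 cells/mL adhered overnight, then received compound at 2.5, 5.0 or 10.0 µM. After 48 h, morphology (viable cell number, nuclear shrinkage, detachment) was imaged by phase contrast microscopy.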"}, "PC-3 [2]": {"system": "PC-3", "experiment": "Induction of morphological changes in human PC3 cells assessed as increase in cell detachment at 2.5 to 10 uM incubated for 48 hrs by phase contrast microscopy", "assay_type": "functional, cell-based", "outline": "as §2"}, "PC-3 [3]": {"system": "PC-3", "experiment": "Induction of cell death in human PC3 cells assessed as induction of apoptotic body formation at 10 uM incubated for 48 hrs by acridine orange and ethidium bromide staining based fluorescence microscopy", "assay_type": "functional", "outline": "(§3)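 PC-3 cells (1 × 10^6 cells/mL) were treated with compound and kept 48 h at 37 °C, 5% CO2. Acridine orange and ethidium bromide (10 µg/mL) were added in equal volumes. After 10 min, cells were imaged by fluorescence microscopy (ex 488/em 550 nm, 200×).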"}, "PC-3 [4]": {"system": "PC-3", "experiment": "Induction of cell death in human PC3 cells assessed as induction of cell shrinkage at 10 uM incubated for 48 hrs by acridine orange and ethidium bromide staining based fluorescence microscopy", "assay_type": "functional", "outline": "as §3"}, "PC-3 [5]": {"system": "PC-3", "experiment": "Induction of cell death in human PC3 cells assessed as induction of membrane blebbing at 10 uM incubated for 48 hrs by acridine orange and ethidium bromide staining based fluorescence microscopy", "assay_type": "functional", "outline": "as §3"}, "PC-3 [6]": {"system": "PC-3", "experiment": "Induction of apoptosis in human PC3 cells assessed as induction of condensed nuclei formation at 2.5 to 10 uM incubated for 48 hrs by DAPI staining based fluorescence microscopy", "assay_type": "functional, cell-based", "outline": "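Compound-treated PC-3 cells were PBS-washed, permeabilised with 0.1% Tween 20 for 10 min and stained with 1 µM DAPI. Nuclear morphology was viewed by fluorescence microscopy at ex 359/em 461 nm, 200×.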"}, "PC-3 [7]": {"system": "PC-3", "experiment": "Cell cycle arrest in human PC3 cells assessed as accumulation at subG1 phase at 2.5 uM incubated for 24 hrs by propidium iodide staining based flow cytometry (reference value: 1.71%)", "assay_type": "functional"}, "PC-3 [8]": {"system": "PC-3", "experiment": "Cell cycle arrest in human PC3 cells assessed as accumulation at G2/M phase at 2.5 uM incubated for 24 hrs by propidium iodide staining based flow cytometry (reference value: 25.96%)", "assay_type": "functional"}, "PC-3 [9]": {"system": "PC-3", "experiment": "Cell cycle arrest in human PC3 cells assessed as accumulation at G0/G1 phase at 5 uM incubated for 24 hrs by propidium iodide staining based flow cytometry (reference value: 56.67%)", "assay_type": "functional"}, "PC-3 [10]": {"system": "PC-3", "experiment": "Cell cycle arrest in human PC3 cells assessed as accumulation at G2/M phase at 5 uM incubated for 24 hrs by propidium iodide staining based flow cytometry (reference value: 25.96%)", "assay_type": "functional"}, "PC-3 [11]": {"system": "PC-3", "experiment": "Cell cycle arrest in human PC3 cells assessed as accumulation at S phase at 5 uM incubated for 24 hrs by propidium iodide staining based flow cytometry (reference value: 13.92%)", "assay_type": "functional"}, "PC-3 [12]": {"system": "PC-3", "experiment": "Cell cycle arrest in human PC3 cells assessed as accumulation at G0/G1 phase at 2.10 uM incubated for 24 hrs by propidium iodide staining based flow cytometry (reference value: 106.67%)", "assay_type": "functional"}, "PC-3 [13]": {"system": "PC-3", "experiment": "Cell cycle arrest in human PC3 cells assessed as accumulation at S phase at 2.10 uM incubated for 24 hrs by propidium iodide staining based flow cytometry (reference value: 13.92%)", "assay_type": "functional"}, "PC-3 [14]": {"system": "PC-3", "experiment": "Induction of reactive oxygen species in human PC3 cells at 2.5 to 10 uM pre-incubated with NAC before compound addition for 6 hrs by DCFDA dye based spectrofluorometry", "assay_type": "functional, cell-based", "outline": "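PC-3 cells (1 × 10^6 cells/mL) adhered overnight, then were treated at 2.5, 5.0 or 10.0 µM. Medium was replaced with DCFDA 10 µM for 30 min in the dark, and fluorescence read by spectrofluorometer at ex 488/em 525 nm. N-acetyl cysteine pretreatment before compound and H2O2 were used as comparisons.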"}, "PC-3 [15]": {"system": "PC-3", "experiment": "Induction of mitochondrial membrane potential loss in human PC3 cells assessed as JC1 aggregate level at 2.5 uM incubated for 24 hrs by JC1 staining based flow cytometry (reference value: 76.94%)", "assay_type": "functional"}, "PC-3 [16]": {"system": "PC-3", "experiment": "Induction of mitochondrial membrane potential loss in human PC3 cells assessed as JC1 monomer level at 5 uM incubated for 24 hrs by JC1 staining based flow cytometry (reference value: 22.8%)", "assay_type": "functional"}, "PC-3 [17]": {"system": "PC-3", "experiment": "Induction of mitochondrial membrane potential loss in human PC3 cells assessed as JC1 aggregate level at 10 uM incubated for 24 hrs by JC1 staining based flow cytometry (reference value: 76.94%)", "assay_type": "functional"}, "PC-3 [18]": {"system": "PC-3", "experiment": "Induction of mitochondrial membrane potential loss in human PC3 cells incubated for 24 hrs by JC1 staining based flow cytometry (reference value: 76.94%)", "assay_type": "functional, cell-based"}, "PC-3 [19]": {"system": "PC-3", "experiment": "Induction of apoptosis in human PC3 cells assessed as viable cells level at 2.5 uM incubated for 24 hrs by annexin V-FITC/propidium iodide dual staining based flow cytometry (reference value: 76.73%)", "assay_type": "functional", "outline": "(§4)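 PC-3 cells were grown 24 h, then treated 24 h at 2.5, 5.0 or 10 µM. Cells were trypsinised, washed twice in ice-cold PBS and stained in binding buffer with Annexin V-FITC followed by propidium iodide at room temperature in the dark. 10,000 cells per sample were run on a flow cytometer, with quadrants scored as live, early apoptotic, late apoptotic or necrotic.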"}, "PC-3 [20]": {"system": "PC-3", "experiment": "Induction of apoptosis in human PC3 cells assessed as early apoptotic cells level at 2.5 uM incubated for 24 hrs by annexin V-FITC/propidium iodide dual staining based flow cytometry (reference value: 11.76%)", "assay_type": "functional", "outline": "as §4"}, "PC-3 [21]": {"system": "PC-3", "experiment": "Induction of apoptosis in human PC3 cells assessed as late apoptotic cells level at 2.5 uM incubated for 24 hrs by annexin V-FITC/propidium iodide dual staining based flow cytometry (reference value: 10.92%)", "assay_type": "functional", "outline": "as §4"}, "PC-3 [22]": {"system": "PC-3", "experiment": "Induction of apoptosis in human PC3 cells assessed as early apoptotic cells level at 5 uM incubated for 24 hrs by annexin V-FITC/propidium iodide dual staining based flow cytometry (reference value: 11.76%)", "assay_type": "functional", "outline": "as §4"}, "PC-3 [23]": {"system": "PC-3", "experiment": "Induction of apoptosis in human PC3 cells assessed as late apoptotic cells level at 5 uM incubated for 24 hrs by annexin V-FITC/propidium iodide dual staining based flow cytometry (reference value: 10.92%)", "assay_type": "functional", "outline": "as §4"}, "PC-3 [24]": {"system": "PC-3", "experiment": "Induction of apoptosis in human PC3 cells assessed as necrotic cells level at 5 uM incubated for 24 hrs by annexin V-FITC/propidium iodide dual staining based flow cytometry (reference value: 0.59%)", "assay_type": "functional", "outline": "as §4"}, "PC-3 [25]": {"system": "PC-3", "experiment": "Induction of apoptosis in human PC3 cells assessed as necrotic cells level at 10 uM incubated for 24 hrs by annexin V-FITC/propidium iodide dual staining based flow cytometry (reference value: 0.59%)", "assay_type": "functional", "outline": "as §4"}}, "note": "Activity calls are given as the source filed them. No cut-off for these calls is given here.", "data": [{"molecule": "COc1ccc2cc(-c3nc4ccc(F)cc4[nH]3)c3cc(OC)c(OC)cc3c2c1", "values": [{"measurement": "IC50", "setting": "BT-549", "result": 13.2, "unit": "µM"}, {"measurement": "IC50", "setting": "MDA-MB-453", "result": 6.61, "unit": "µM"}, {"measurement": "IC50", "setting": "DU-145", "result": "> 20", "unit": "µM"}, {"measurement": "Activity", "setting": "PC-3 [1]", "result": "Active"}, {"measurement": "Activity", "setting": "PC-3 [2]", "result": "Active"}, {"measurement": "Activity", "setting": "PC-3 [3]", "result": "Active"}, {"measurement": "Activity", "setting": "PC-3 [4]", "result": "Active"}, {"measurement": "Activity", "setting": "PC-3 [5]", "result": "Active"}, {"measurement": "Activity", "setting": "PC-3 [6]", "result": "Active"}, {"measurement": "Activity", "setting": "PC-3 [7]", "result": 3.08, "unit": "%"}, {"measurement": "Activity", "setting": "PC-3 [8]", "result": 27.8, "unit": "%"}, {"measurement": "Activity", "setting": "PC-3 [9]", "result": 49.29, "unit": "%"}, {"measurement": "Activity", "setting": "PC-3 [10]", "result": 29.78, "unit": "%"}, {"measurement": "Activity", "setting": "PC-3 [11]", "result": 14.21, "unit": "%"}, {"measurement": "Activity", "setting": "PC-3 [12]", "result": 38.61, "unit": "%"}, {"measurement": "Activity", "setting": "PC-3 [13]", "result": 11.76, "unit": "%"}, {"measurement": "Activity", "setting": "PC-3 [14]", "result": "inactive"}, {"measurement": "Activity", "setting": "PC-3 [15]", "result": 66.43, "unit": "%"}, {"measurement": "Activity", "setting": "PC-3 [16]", "result": 67.42, "unit": "%"}, {"measurement": "Activity", "setting": "PC-3 [17]", "result": 4.29, "unit": "%"}, {"measurement": "Activity", "setting": "PC-3 [18]", "result": "Dose-dependent effect"}, {"measurement": "Activity", "setting": "PC-3 [19]", "result": 38.69, "unit": "%"}, {"measurement": "Activity", "setting": "PC-3 [20]", "result": 36.2, "unit": "%"}, {"measurement": "Activity", "setting": "PC-3 [21]", "result": 24.89, "unit": "%"}, {"measurement": "Activity", "setting": "PC-3 [22]", "result": 33.41, "unit": "%"}, {"measurement": "Activity", "setting": "PC-3 [23]", "result": 34.03, "unit": "%"}, {"measurement": "Activity", "setting": "PC-3 [24]", "result": 0.44, "unit": "%"}, {"measurement": "Activity", "setting": "PC-3 [25]", "result": 0.36, "unit": "%"}]}]}
